# According to PubChem BioAssay:
# A number with no mark means an inactive call. Results filed as inconclusive are left out. Active and inactive are the calls of the source.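 How the source made its calls, unless noted: active means RAM network inhibition above 8.4% in each of two replicates, 3 SD over the compound average; inconclusive means above 8.4% inhibition in only one replicate; inactive means 8.4% inhibition or less in each replicate.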
# Legend:
# [1] = OD615 S. cerevisiae growth inhibition, permissive medium, pilot counter-assay, permissive growth control for S. cerevisiae lifespan shortening project (AID 705;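 active means growth inhibition above 25% in both replicates, a cutoff set 3 SD above the mean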); conditions: OD615, 24 h, at 10 µM, hits give high values
# How it was run: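 System: Engineered DeaD yeast | Buffer or medium: SC raffinose/galactose permissive medium | Doses: 10 µM single dose, 0.25% DMSO | Times: 24 h exposure, 30 °C | Measured by: OD615 turbidity read | Read-out: Yeast growth inhibition indicated by reduced 24 h OD615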
# [2] = Restrictive medium S. cerevisiae growth inhibition, OD615, pilot screen of yeast lifespan reduction project, restrictive growth control (AID 706;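 active means growth inhibition above a set limit, 3 SD over mean compound inhibition, in both replicates, cut at about 43% in these data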;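 further: modified DeaD lifespan yeast strain shifted to restrictive glucose medium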); conditions: OD615, 48 h, at 10 µM, hits give high values
# How it was run: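 Assay system: engineered S. cerevisiae DeaD strain; Buffer or medium: CSMM-D glucose medium; Dosing: 10 µM compound, 0.25% DMSO; Times: cell pre-growth 4 h, compound exposure 48 h, 30 °C; Detection: absorbance (optical density) measured at 615 nm.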
# [3] = viability gain of MRP-1-high H69AR cells under doxorubicin, pilot screen, MRP-1 activator project, CellTiter-Glo, duplicate (AID 807;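 active means viability increase at or above a cutoff of the median across tested compounds plus 3 SD, cut at about 8.5% in these data, passing the limit was not always enough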;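 further: compound pretreatment 18-22 h then 72 h combined with doxorubicin; 0% = doxorubicin alone and 100% = vehicle without doxorubicin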); conditions: H69AR viability with doxorubicin, CellTiter-Glo luminescence; at 10 µM; hits give high values
# [4] = growth suppression of PTEN-deleted HCT116, pilot screen, cell-based, HCT116 clonal line, CellTiter-Glo (AID 824;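 active means viability at or below 27.92% in each of two runs, the all-compound median minus 4 SD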;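 further: 0% = 20 µM Hyamine control and 100% = vehicle cell control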); conditions: 60 h, at 10 µM, hits give low values
# [5] = inhibitors of the yeast RAM network, pilot screen, dse1pr::URA3 reporter, 5-FOA selection (AID 869;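 active means inhibition over a set limit, the all-compound mean plus 3 SD, in both replicate runs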;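 further: 0% = DMSO wells with no growth and 100% = 10 µM 1-NA-PP1 with full growth; RAM network block rescues cells from 5-FOA so hits raise OD615 growth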); conditions: S. cerevisiae dse1pr::URA3 5-FOA growth, OD615, 2 d; at 10 µM; hits give high values; strain carries analog-sensitive mutant Cbk1 kinase
# [6] = RAM signaling pathway blockade in yeast – S. cerevisiae, Pdr1DBD-CYC8 efflux-inhibited sensitized strain, primary screen (AID 1298);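 further: 0% = DMSO untreated cells without growth and 100% = 10 µM 1-NA-PP1 full growth; higher means more yeast growth rescued from 5-FOA killing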; conditions: S. cerevisiae cbk1-as DSE1-URA3 strain, 5-FOA growth OD615, 2 d; at 50 µM; hits give high values
SMILES,growth inhibition [1],growth inhibition [2],viability increase [3],viability [4],inhibition [5],RAM network inhibition [6]
Cc1nc2nc(SCC(=O)N3CCOCC3)nn2c(C)c1Cc1ccccc1,-0.01%,1.59%,-3.4%,95.5%,1.7%,0.77%
O=C(NCc1ccco1)c1ccc(CN2CCOCC2)cc1,-5.32%,1.69%,-3.13%,105%,2.41%,2.2%
COC(=O)C(C)Sc1nnc(-c2ccncc2)o1 (stereo not given),-6.28%,-8.81%,-0.71%,99.4%,1.64%,0.1%
Cc1ccc(C(C)NC(=O)c2ccco2)cc1C (stereo not given),-7.97%,-4.3%,-3.06%,98.8%,0.75%,-1.23%
C/C(=C1/SC(=S)N(CCC(=O)O)C1=O)c1ccc(O)cc1,-5.09%,-8.91%,1.4%,98.1%,1.2%,0.45%
COc1ccc(CCNC(=O)CN(c2ccc(OC)c(OC)c2)S(C)(=O)=O)cc1OC,-1.96%,-7.65%,0.32%,106%,0.98%,1.49%
COc1cccc(OCCOc2cccc(/C=N/n3cnnc3)c2)c1,6.03%,21.9%,-2.71%,95.8%,1.62%,0.36%
CCN(CC)S(=O)(=O)c1ccc2oc(C(=O)NCC3COc4ccccc4O3)c(C)c2c1 (stereo not given),-4.71%,1.48%,-7.27%,56.5%,2.5%,4.96%
CCC(C)NC(=O)c1cn(C)c(=O)c2cc(OC)c(OC)cc12 (stereo not given),-6.39%,-12.4%,-3.24%,99.7%,1.1%,5.28%
CCOc1ccc(S(=O)(=O)N(C)c2ccc(OCC(=O)Nc3ccc4[nH]c(=O)[nH]c4c3)cc2)cc1,-7.61%,-11.1%,-4.94%,94.1%,0.8%,7.12%
O=C(Oc1c(Cl)cc(Cl)c2cccnc12)N1CCCCC1,-11.5%,-7.42%,-3.65%,77.5%,0.535%,-1.03%
Cc1cc(OCCCCCNCCO)ccc1Cl,-5.31%,-3.71%,-4.62%,78%,2.05%,1.6%
Cc1cc(NS(=O)(=O)c2ccccc2)cc(Cl)c1O,-22.9%,2.72%,-2.8%,86.2%,1.4%,2.58%
COC(=O)C1=C(C)N(c2ccc(F)cc2)C(=O)C1,-6.78%,-12.3%,-2.11%,93.6%,1.19%,-0.26%
CCCCC1CC(CSc2ncn[nH]2)OC1=O (stereo not given),-11.3%,-7.68%,1.38%,98%,1.21%,0.01%
CCN(CC)S(=O)(=O)c1ccc2oc(C(=O)NCc3ccc(F)cc3)c(C)c2c1,-10.9%,12.4%,-6.59%,60.6%,1.37%,7.7%
CC1=CCC(C(=O)O)C(C(=O)O)C1 (stereo not given),-2.08%,-10.3%,-2.04%,95.7%,1.69%,1.34%
Cc1ccc(S(=O)(=O)c2nc(-c3ccc(F)cc3)oc2SCC(=O)NCC2CCCO2)cc1 (stereo not given),8.03%,-4.51%,-7.96%,15.3% (active),0.69%,10.9%
Cc1cccc(N(CC(=O)Nc2c(C)n(C)n(-c3ccccc3)c2=O)S(C)(=O)=O)c1,-9.29%,-0.62%,-0.12%,106%,1.61%,1.64%
CCn1c(C)c2c(C)nnc(C)c2c1C,-7.03%,-3.61%,-3.11%,91.5%,1.05%,-0.52%

SMILES,growth inhibition [1],growth inhibition [2],viability increase [3],viability [4],inhibition [5],RAM network inhibition [6]
Cc1onc(-c2ccccc2)c1C(=O)Nc1ccc2c(C)cc(=O)oc2c1,-3.97%,-0.655%,-2.9%,103%,3.31%,2.2%
COc1cc(C(C)=O)ccc1OC(=O)C(C)N1C(=O)c2ccccc2C1=O (stereo not given),-17.5%,-5.68%,-2.73%,93.9%,1.02%,3.8%
Cc1c(C(=O)NCC2CCCO2)oc2ccc(S(=O)(=O)N3CCCC3)cc12 (stereo not given),-6.79%,-3.9%,-2.38%,91.6%,2%,1.44%
CCOC(=O)c1cc2c(=O)n3ccccc3nc2n(CCOC)c1=NC(=O)c1ccncc1,-1.34%,-11.8%,-5.7%,99.6%,0.96%,5.99%
CCOC(=O)C1CCN(S(=O)(=O)c2cc(Br)cc3c2N(C(=O)C2CC2)CC3)CC1,-12.9%,-13.7%,-1.73%,96.5%,1.68%,1.38%
CCCn1c(C(C)NC(=O)c2ccccc2)nc2ccccc21 (stereo not given),-8.46%,-6.87%,-2.18%,97.6%,2.92%,5.38%
Cc1cc(C(=O)NC(C)c2ccncc2)no1 (stereo not given),-12.9%,8.19%,-2.15%,90.3%,1.55%,0.72%
CN(C)c1ccc(C(=O)Nc2ccc(S(=O)(=O)NC3=NCCCCC3)cc2)cc1,-6.28%,-8.65%,-3.44%,99.4%,1.61%,3.12%
CCC(C)(C(=O)NC1CCCC1)N(C(=O)CNC(C)=O)c1ccccc1 (stereo not given),-11.6%,-1.64%,-1.96%,98.3%,3.23%,3.45%
Cc1nnc(NC(=O)CSc2nccn2-c2cccc(C)c2C)s1,-7.29%,11.5%,-5.19%,30.1%,0.035%,4.71%
CCOC(=O)C(C(=O)Nc1cccc(C)n1)C1CCCCC1 (stereo not given),-6.76%,-0.005%,1.76%,88.1%,3.22%,2.72%
CCOc1ccccc1NC(=O)CSc1ccccc1,-17.2%,-2.58%,-2.94%,85.8%,0.255%,2.06%
c1cncc(CNc2nc(N3CCOCC3)nc(N3CCOCC3)n2)c1,-10.4%,1.83%,-2.97%,91.8%,1.27%,1.95%
Cc1cc(S(=O)(=O)N2CCN(Cc3ccc4c(c3)OCO4)CC2)cc(C)c1N1CCCC1=O,-10.6%,-19.3%,-3.13%,53.6%,-0.21%,0.73%
CCOC(=O)N1CCN(C(=O)CN(c2cccc(C)c2)S(=O)(=O)c2ccccc2)CC1,-9.07%,-2.69%,-2.44%,97.8%,-0.31%,0.62%
Cc1ccc(NC(=O)CC2SC3=NCCN3C2=O)cc1 (stereo not given),3.71%,10.6%,3.08%,96.1%,1.66%,1.49%
CCc1c(C)sc(NC(=O)C2CCCCC2C(=O)O)c1C(N)=O (stereo not given),15.1%,25.8%,-4%,101%,1.77%,9.48%
CCOC(=O)CNS(=O)(=O)CCN1C(=O)c2ccccc2C1=O,-8.36%,-4.12%,0.26%,94.3%,2.52%,0.77%
O=C(Cc1ccc(Cl)cc1)Nc1ccccc1CO,0.105%,-1.33%,0.18%,101%,0.45%,5.48%
Cc1nc2ccccc2c(=O)n1CCCO,-2.92%,0.055%,-2.52%,96%,2.77%,3.03%
